Measurements from the EternaBench riboswitch data.

Test system: MS2 coat protein
Assay: apparent Kd, MS2 coat protein; higher = weaker binding; RNA-MaP array; FMN 200 µM where present
Procedure, shortened: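 Green signal from SNAP-549-labelled MS2 coat protein was normalised to red-channel RNA signal and to the median Fmax of control clusters. The protein was titrated from 0.7 or 1.5 nM, doubling to 3 µM, without and then with constant ligand, over designs transcribed by stalled E. coli RNA polymerase on Illumina sequencing-chip clusters, in 100 mM Tris-HCl pH 7.5, 80 mM KCl, 4 mM MgCl2, BSA, DTT, yeast tRNA and Tween-20. The apparent Kd is the median of filtered per-cluster binding-curve fits.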

[1] = ligand present: flavin mononucleotide, designed as: OFF switch for flavin mononucleotide
[2] = designed as: OFF switch for flavin mononucleotide, no ligand
[3] = designed as: ON switch for flavin mononucleotide, no ligand
[4] = ligand present: flavin mononucleotide, designed as: ON switch for flavin mononucleotide

Sequence	apparent Kd [1]	apparent Kd [2]	apparent Kd [3]	apparent Kd [4]
AUUGUGUGAGGAUAUUAGCAGUAGACGAAUGGAGUCGUGGCUGAGAAGGCACAUGAGGAUCACCCAUGUUCCUU	88.3 nM	–	–	–
AUUGUUGUUGUGAGGAUAUCGUUGAUUUUUUGAAACGAGAAGGCACAUGAGGAUCACCCAUGUUAGUUGUUGGU	311 nM	96.4 nM	–	–
AUUUAAAAGCAGAAGGGCAAGGUGGAUCCCUCACAUGAGGAUCACCCAUGUCUAGGCUUUACCGUGCAGGAUAUGCAAGUAAUA	–	–	26 nM	58.5 nM
AUUUAGUGAGGAUAUGUGGCUUCGAUCGUGAGAUCGAGGCUACAGAAGGCACAUGAGGAUCACCCAUGUUCCUC	498 nM	37.6 nM	–	–
AUUUAGUGCGAGAAGGCGUGGUCACAUGAGGAUCACCCAUGUCAGUACACGAGGAUAUCGAUCCGCUAUGUAAACCUAGGCGGC	–	–	101 nM	6.89 nM
AUUUAUGGCCAGAAGGACAUGAGGAUCACCCAUGUAGGAUAUGGACGAUUUUACUCGGCGGUUCGUUUAGGAAGCACCGGCGGU	–	–	8.58 nM	5.91 nM
AUUUAUGGCCAGAAGGACAUGAGGAUCACCCAUGUAGGAUAUGGACGAUUUUGCUCGGCGGUUCGUUUAGGAAUCACCGGUGGU	–	–	7.88 nM	6.38 nM
AUUUCGUCAGGAUAUCCUAGUAAUUGUUUCAUAUUUACGAAGGAGAAGGGACAUGAGGAUCACCCAUGUUGGUC	130 nM	58.7 nM	–	–
AUUUGACAUGAGGAUCACCCAUGUGAGGAUAUCGUUAUUUACUUUGUUUAUAGUAUCUCGAGAAGGCACAUUUG	220 nM	63.3 nM	–	–
AUUUUACAUGAGGAUCACCCAUGUUUUGGCGGGUCAGGAUAUAGAUCGGAUGAGUUCUGGCUAGAAGGGACAUGUA	–	–	54 nM	106 nM
AUUUUAUAAUAGAAGGAGGACUUCAUGAGGAUCACCCAUGUGUUAGUACUUAGGAUAUGUAAUAACAUGAGGAUCACCCAUGUC	–	–	38.3 nM	43.3 nM
AUUUUGUCAGGAUAUGACUAGUAGGACGAGAGUGCUACUACUUAGAAGGGACAUGAGGAUCACCCAUGUAUUCC	17.4 nM	16 nM	–	–
CAAAACAUCUCCGUGUUUGUCGAACAUGAGGAUCACCCAUGUAGAAGGCAUCGCGCGACGCAGGAUGAGGAUAUACGCUGGAUG	11 nM	6.43 nM	–	–
CAAACAAGUGCGAGCUGACACAUGAGGAUCACCCAUGUAACACAGGAUAUCUGUCAAGGCGUGAAAGAGAAGGGUGGUCGGAAA	–	–	226 nM	375 nM
CAAAUCUGAGGAUAUCGAUUUUUGUACAUGAGGAUCACCCAUGUCCUUUUUAUUAAAUCCCGAGAAGGCAGUGUAU	31.2 nM	27.1 nM	–	–
CAACCGUUGCAGAAGGUUAAAUAAAUUCUCUUCUUGUUUACAUGAGGAUCACCCAUGUUUUUGUUGAAGGAUAUGCAAGGGUUG	5.79 nM	5.59 nM	–	–
CAAUCGGCACAGAAGGGUGACAUGAGGAUCACCCAUGUAGCGUGGCACUCAGGAGGAGCCACGCCACAGGAUAUGUGCCAGCAC	–	–	50.5 nM	53.8 nM
CAAUUGGCACAGAAGGGUGACAUGAGGAUCACCCAUGUAGCGUGGCACUCAGGAGGAACCACGCCACAGGAUAUGUGCGGGCAC	–	–	65 nM	76.6 nM
CAAUUGGCACAGAAGGGUGACAUGAGGAUCACCCAUGUAGCGUGGCUCUCAGGAGGAGCCACGCCACAGGAUAUGUGCGGGCAC	–	–	33.2 nM	63.2 nM
CACAAGAAAGUCGAAGGUUGAAGUAGAAGGACAACAACAUGACAUGAGGAUCACCCAUGUGCCAUGUAGGAUAUGCUUUAAUCG	8.28 nM	9.14 nM	–	–
CACAAUCUAUCUGAGGAUAUCAUGAAAAAAACAUGAGGAUCACCCAUGUGCAGGAAAACUGCAUAUGAGAAGGCAGAUAGAUUGC	–	–	613 nM	29.1 nM
CACAUGUGAGGAUAUGUAAUAAAGGCGACGCGGGUCGCCCGACAGAAGGCACAUGAGGAUCACCCAUGUGAUGA	98 nM	37 nM	–	–
CACCGUUAGAGAGGAUAUCGUACAUGAGGAUCACCCAUGUAAUAAAUGAGAAUUUCGGAUGUAUGCGAGAAGGCUCGAAUCGGC	40.7 nM	53.4 nM	–	–
CACCGUUAGUGAGGAUAUAGUACAUGAGGAUCACCCAUGUAAUAAAUGAGAAUUUCGGAUGUAUGCUAGAAGGCACAAAUCGGC	65.8 nM	60.4 nM	–	–
CACGUCCUCACAGGAUAUGCUGGACUUUGUCCAGCAGAAGGGUGAAACAUGAGGAUCACCCAUGUUAGGACGUGUAUAUUUAAU	–	–	86.7 nM	625 nM
CACUCAGGCACAUGAGGAUCACCCAUGUCCCGGAAGCCGAGACAGGAUAUGUGCCUCGAAUGUGCACAGAAGGGUCUACUAUGU	–	–	374 nM	264 nM
CAGAAGUCAGGAUAUCCAUGGCGGCACUUGCGUGGUGGCGUGGAGAAGGGACAUGAGGAUCACCCAUGUAAAGU	61.7 nM	58.7 nM	–	–
CAGAAGUCAGGAUAUGCAUGGCGGGACUUGCGUCGUGGCGUGCAGAAGGGACAUGAGGAUCACCCAUGUAAAGU	69.7 nM	53.5 nM	–	–

Sequence	apparent Kd [1]	apparent Kd [2]	apparent Kd [3]	apparent Kd [4]
CAGACGUGAGGAUAUCUGAUGUCUAACUUCGGUUAGACAUCAGAGAAGGCACAUGAGGAUCACCCAUGUCUGAA	309 nM	76.8 nM	–	–
CAGAUAAAAGUGUGGUCCUCGACAUGAGGAUCACCCAUGUACGAGGAUAUGUAAUAUACGGUAUAGCAGAAGGCGUAUGGGUGU	36.2 nM	37.7 nM	–	–
CAGAUAGGUGUGAGGAUAUAUCGUUAGCAAUGGCUAUAGAAGGCACAUGAGGAUCACCCAUGUGAGAUUGGCGU	20.5 nM	21.3 nM	–	–
CAGCAUCAUGUAGGAUAUGCGUGGCGAAGCUAUGCAGAAGGACAUGAGGAUCACCCAUGUCUUACCUAGCGUACUAGGUUGCUG	16.6 nM	7.3 nM	–	–
CAGCCCUGAGGAUAUCCACCCUCGUACAUGAGGAUCACCCAUGUCUCCCUCUGGGCUUUCGGAGAAGGCAGGUAUC	58.5 nM	69 nM	–	–
CAGCCCUGAGGAUAUCCCUACUUGUACAUGAGGAUCACCCAUGUUCUCCUCCGGGCUUCGGGAGAAGGCAGGUCUC	15.5 nM	15.9 nM	–	–
CAGCGAAAGCUGAAUCUGUAGAGAGAGGAUAUACAAGAAUAAAUCCAUACAUGAGGAUCACCCAUGUAGAAGGCUCUCUACAGU	26.6 nM	7.41 nM	–	–
CAGCGAUAGCUGAACAAUCUAUCUGAGGAUAUUCAGAAUAAACAUGAGGAUCACCCAUGUAAUUGGGAGAAGGCAGAUAGAUUG	–	–	9.19 nM	5.48 nM
CAGCGGAGCCUAGGAUAUGCGACAUGAGGAUCACCCAUGUACGCCAAAACGUCACCAUGGGUCUCGCAGAAGGAGGAAACACUG	24.3 nM	54.7 nM	–	–
CAGCGUACCAGAGGAUAUGAUUGUGGGUAAAGAGCGCUUAGGUGGCUACAUGAGGAUCACCCAUGUCAGAAGGCUGGAGUUCAA	129 nM	279 nM	–	–
CAGGUAGACUGAGGAUAUACAAUAAACAGCUAGUCUAUCUAGCUGCUCACAUGAGGAUCACCCAUGUAGAAGGCAGUCUGCCUG	45.1 nM	18.7 nM	–	–
CAGGUAGACUGAGGAUAUACAAUAAGACCUAGUCUAUCUAGGUCACUCACAUGAGGAUCACCCAUGUAGAAGGCAGUCUGCCUG	79.7 nM	21.8 nM	–	–
CAGGUAGACUGAGGAUAUACAGACCUAGUCUAUCUAGGUCAAGUCCUUACAUGAGGAUCACCCAUGUAGAAGGCAGUCUGCCUG	52.7 nM	19.5 nM	–	–
CAGUACUGAGGAUAUACAUGAGGAUCACCCAUGUGCCUAAGGUAGGAUACUACCAUUAGUAGAAGGCAGUACUG	29.6 nM	13.8 nM	–	–
CAGUACUGAGGAUAUACAUGAGGAUCACCCAUGUGGUCCAGCUAGGAAACUAGCACGUGUAGAAGGCAGUACUG	56.5 nM	36.1 nM	–	–
CAGUACUGAGGAUAUACAUGAGGAUCACCCAUGUGUCCCAGCUAGGAAACUAGCAAAAGUAGAAGGCAGUACUG	538 nM	23.6 nM	–	–
CAGUACUGAGGAUAUACAUGAGGAUCACCCAUGUGUUCCAGCUAGGAAUCUAGCAAAAGUAGAAGGCAGUACUG	449 nM	25.9 nM	–	–
CAGUGCAAUGUAGGAUAUGCUCAGGAUAACUGAGCAGAAGGACAUGAGGAUCACCCAUGUACUAUGAAAGAUAAUAAAGCACUG	18.3 nM	14.1 nM	–	–
CAUAAACAUGAGGAUCACCCAUGUGAGGAUAUGAUAUUACUAGGACGGCUGUAAUCAAUCAGAAGGCACAUCUU	37.5 nM	18.5 nM	–	–
CAUAACGGCUGAGGAUAUUGAAUGUGCGUGGACAUGAGGAUCACCCAUGUUCAAGAAGGCAGCAAUUUACUUGGGUCUACCCGC	309 nM	40.9 nM	–	–
CAUACCUGUGAAGGAUAUACGUUGUUAGCUACCGUAGAAGGUCACAUGAGGAUCACCCAUGUCAAGGCAAGAACAUGAUCCGAA	566 nM	304 nM	–	–
CAUAUGGUAACAGGAUAUAUGAGUCCUACAUGAGGAUCACCCAUGUAGGUGAUCUAACGAGAUUAGUAGAAGGGUUACCAUAUG	–	–	18.2 nM	8.98 nM
CAUCAGUGUUAAGGAUAUGGCAGCGGAAGCGCACCAGAAGGUAGCACAUGAGGAUCACCCAUGUGUUCUGGCUUGAGCGUGAUC	75.2 nM	36.5 nM	–	–
CAUCCACAUGAGGAUCACCCAUGUCAGGAUAUCGCGCGCGCGUUUUCGGUCUUUCGCGCGAGAAGGGACGACUG	16.3 nM	15.4 nM	–	–
CAUCUACAGGGAGGAUAUACAUGAGGAUCACCCAUGUCAUCAUACGAUCUUUCUUUUGUAUGAGUGUAGAAGGCCCAACUACCA	15.2 nM	15.2 nM	–	–
CAUGUCCUCACAGGAUAUGCACCACUUUGUGGUGCAGAAGGGUGGAUACAUGAGGAUCACCCAUGUGGACAUGAUAUAUUUAAG	–	–	708 nM	58.4 nM
CAUGUCCUCACAGGAUAUGCUGGACUUUGUCCAGCAGAAGGGUGAUAACAUGAGGAUCACCCAUGUGGACAUGAUAUAUUUAAU	–	–	111 nM	568 nM
